{
  "source": "ChEMBL document CHEMBL5385967",
  "about": "“Nitrogen-containing andrographolide derivatives with multidrug resistance reversal effects in cancer cells” (RSC Med Chem, 2024)",
  "data": [
    {"tested_on": "not listed separately", "assay": "Resistance ratio of IC50 for antiproliferative activity against multidrug resistant mouse L5178Y cells transfected with human ABCB1 to IC50 for antiproliferative activity against mouse L5178Y cells", "format": "functional", "details": "not given", "how_it_was_run": "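RR = IC50(MDR)/IC50(PAR), IC50s from the 72 h MTT assay: 2-fold dilutions from 100 μM, 6 × 10^3 cells/well, triplicate. Collateral sensitivity taken as RR < 0.5; RR < 1 counted as selectivity toward resistant cells.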", "values": [
      {"smiles": "C=C1CC[C@@H]2[C@](C)(COC(C)=O)[C@H](OC(C)=O)CC[C@@]2(C)[C@@H]1C[C@H](NNC(=S)NCc1ccccc1)C1=CCOC1=O", "Ratio": 1.01},
      {"smiles": "C=C1CC[C@@H]2[C@](C)(CO)[C@H](O)CC[C@@]2(C)[C@@H]1C/C=C1/C(=O)OC[C@H]1O", "note": "[ANDROGRAPHOLIDE]", "Ratio": 1.03},
      {"smiles": "C=C1CC[C@@H]2[C@](C)(COC(C)=O)[C@H](OC(C)=O)CC[C@@]2(C)[C@@H]1C[C@H](NNC(=S)Nc1ccc(C)cc1)C1=CCOC1=O", "Ratio": 1.31},
      {"smiles": "COc1cccc2c1C(=O)c1c(O)c3c(c(O)c1C2=O)C[C@@](O)(C(=O)CO)C[C@@H]3O[C@H]1C[C@H](N)[C@H](O)[C@H](C)O1", "note": "[DOXORUBICIN]", "Ratio": 95.43},
      {"smiles": "C=C1CC[C@@H]2[C@](C)(COC(C)=O)[C@H](OC(C)=O)CC[C@@]2(C)[C@@H]1C[C@H](NNC(=S)NC1CCCCC1)C1=CCOC1=O", "Ratio": 0.89},
      {"smiles": "C=C1CC[C@@H]2[C@](C)(COC(C)=O)[C@H](OC(C)=O)CC[C@@]2(C)[C@@H]1C[C@H](NNC(=O)c1ccco1)C1=CCOC1=O", "Ratio": 1.38}
    ]},
    {"target": "T1, ATP-dependent translocase ABCB1 (Homo sapiens, UniProt P08183)", "T1 sequence (P08183 whole entry)": "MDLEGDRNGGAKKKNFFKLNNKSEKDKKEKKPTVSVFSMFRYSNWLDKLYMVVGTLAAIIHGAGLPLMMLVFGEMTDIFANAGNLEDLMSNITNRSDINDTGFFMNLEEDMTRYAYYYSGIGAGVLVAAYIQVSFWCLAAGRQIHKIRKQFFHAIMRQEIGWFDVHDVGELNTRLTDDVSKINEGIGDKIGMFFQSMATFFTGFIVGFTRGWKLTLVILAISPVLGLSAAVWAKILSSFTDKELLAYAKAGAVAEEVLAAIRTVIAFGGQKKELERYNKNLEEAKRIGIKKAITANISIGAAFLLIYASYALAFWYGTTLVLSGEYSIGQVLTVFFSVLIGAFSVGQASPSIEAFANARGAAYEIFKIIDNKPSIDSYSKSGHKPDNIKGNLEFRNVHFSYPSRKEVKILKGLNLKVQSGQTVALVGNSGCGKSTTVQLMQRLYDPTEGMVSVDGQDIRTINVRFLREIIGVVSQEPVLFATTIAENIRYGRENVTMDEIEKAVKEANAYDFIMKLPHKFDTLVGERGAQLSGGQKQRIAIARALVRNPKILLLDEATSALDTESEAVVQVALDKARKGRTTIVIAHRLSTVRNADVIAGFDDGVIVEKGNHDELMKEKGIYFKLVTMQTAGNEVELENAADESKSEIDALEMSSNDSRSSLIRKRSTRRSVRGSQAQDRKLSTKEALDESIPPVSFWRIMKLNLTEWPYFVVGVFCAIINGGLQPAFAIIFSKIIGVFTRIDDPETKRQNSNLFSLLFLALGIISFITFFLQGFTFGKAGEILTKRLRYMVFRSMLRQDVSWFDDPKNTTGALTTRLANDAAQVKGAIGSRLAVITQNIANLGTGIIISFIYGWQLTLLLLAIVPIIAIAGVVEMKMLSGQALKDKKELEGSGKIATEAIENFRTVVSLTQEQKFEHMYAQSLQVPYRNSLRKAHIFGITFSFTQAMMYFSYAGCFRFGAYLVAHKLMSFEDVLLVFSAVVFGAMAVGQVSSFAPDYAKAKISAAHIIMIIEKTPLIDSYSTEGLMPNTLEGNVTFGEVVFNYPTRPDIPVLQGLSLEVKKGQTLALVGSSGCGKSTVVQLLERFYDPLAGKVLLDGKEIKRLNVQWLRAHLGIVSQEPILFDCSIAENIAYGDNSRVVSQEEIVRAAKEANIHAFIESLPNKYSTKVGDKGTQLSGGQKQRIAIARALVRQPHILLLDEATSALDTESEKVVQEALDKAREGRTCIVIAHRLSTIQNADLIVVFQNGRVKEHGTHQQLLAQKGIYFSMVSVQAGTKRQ", "assay": "Modulation of human P-gp transfected in mouse L5178Y cells assessed as change in Rhodamine-123 efflux by measuring fluorescence activity ratio at 0.2 uM pretreated for 10 mins followed by Rhodamine-123 challenge for 20 mins by flow cytometry relative to parental mouse L5178Y cells", "format": "cell-based", "details": "0.5 h, time 30 min", "how_it_was_run": "(§1)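 PAR and MDR cells at 2 × 10^6 cells/mL in serum-free McCoy's 5A. Compound given 10 min at room temperature, then rhodamine-123 (5.2 μM final) for 20 min at 37 °C. Washed twice, resuspended in PBS, mean FL-1 read by flow cytometry. FAR = (MDR treated/untreated)/(PAR treated/untreated). Verapamil 20 μM positive control, DMSO 2% solvent control.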", "values": [
      {"smiles": "C=C1CC[C@@H]2[C@](C)(COC(C)=O)[C@H](OC(C)=O)CC[C@@]2(C)[C@@H]1C[C@H](NNC(=O)c1ccco1)C1=CCOC1=O", "Ratio": 2.32}
    ]},
    {"tested_on": "L5178Y", "assay": "Reversal of multidrug resistance in multidrug resistant mouse L5178Y cells transfected with human ABCB1 assessed as reduction in cell viability incubated for 72 hrs by MTT assay", "format": "functional, cell-based", "details": "not given", "how_it_was_run": "(§2)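 Parental L5178Y or human ABCB1-transfected L5178Y MDR subline kept under 60 ng mL−1 colchicine selection; McCoy's 5A, 10% heat-inactivated horse serum, 37 °C. 6 × 10^3 cells/well exposed to 2-fold serial dilutions from 100 μM for 72 h. MTT 4 h, SDS overnight, OD 540/630 nm. Triplicate; IC50 from curve fitting, mean ± SD.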", "units": {"IC50": "µM"}, "values": [
      {"smiles": "C=C1CC[C@@H]2[C@](C)(COC(C)=O)[C@H](OC(C)=O)CC[C@@]2(C)[C@@H]1C[C@H](NNC(=S)NCc1ccccc1)C1=CCOC1=O", "IC50": 67.6},
      {"smiles": "C=C1CC[C@@H]2[C@](C)(CO)[C@H](O)CC[C@@]2(C)[C@@H]1C/C=C1/C(=O)OC[C@H]1O", "note": "[ANDROGRAPHOLIDE]", "IC50": 15},
      {"smiles": "C=C1CC[C@@H]2[C@](C)(COC(C)=O)[C@H](OC(C)=O)CC[C@@]2(C)[C@@H]1C[C@H](NNC(=S)Nc1ccc(C)cc1)C1=CCOC1=O", "IC50": 47.4},
      {"smiles": "COc1cccc2c1C(=O)c1c(O)c3c(c(O)c1C2=O)C[C@@](O)(C(=O)CO)C[C@@H]3O[C@H]1C[C@H](N)[C@H](O)[C@H](C)O1", "note": "[DOXORUBICIN]", "IC50": 6.82},
      {"smiles": "C=C1CC[C@@H]2[C@](C)(COC(C)=O)[C@H](OC(C)=O)CC[C@@]2(C)[C@@H]1C[C@H](NNC(=S)NC1CCCCC1)C1=CCOC1=O", "IC50": 67.4},
      {"smiles": "C=C1CC[C@@H]2[C@](C)(COC(C)=O)[C@H](OC(C)=O)CC[C@@]2(C)[C@@H]1C[C@H](NNC(=O)c1ccco1)C1=CCOC1=O", "IC50": 15.3}
    ]},
    {"tested_on": "L5178Y", "assay": "Synergistic antiproliferative activity against multidrug resistant mouse L5178Y cells transfected with human ABCB1 assessed as combination index incubated for 72 hrs in presence of doxorubicin by MTT assay", "format": "functional", "details": "not given", "how_it_was_run": "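Checkerboard in MDR cells, 6 × 10^3 cells/well. Doxorubicin in serial dilutions from 8.6 μM, crossed with modifier dilutions whose start level was set from its IC50. 72 h at 37 °C under CO2, growth read by MTT. Curves fitted by the median-effect equation; CI reported at 50% inhibition, mean ± SD.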", "values": [
      {"smiles": "C=C1CC[C@@H]2[C@](C)(CO)[C@H](O)CC[C@@]2(C)[C@@H]1C/C=C1/C(=O)OC[C@H]1O", "note": "[ANDROGRAPHOLIDE]", "CI": "<1"},
      {"smiles": "C=C1CC[C@@H]2[C@](C)(COC(C)=O)[C@H](OC(C)=O)CC[C@@]2(C)[C@@H]1C[C@H](NNC(=O)c1ccco1)C1=CCOC1=O", "CI": "<1"}
    ]},
    {"target": "T1, ATP-dependent translocase ABCB1", "assay": "Modulation of human P-gp transfected in mouse L5178Y cells assessed as change in Rhodamine-123 efflux by measuring fluorescence activity ratio at 2 uM pretreated for 10 mins followed by Rhodamine-123 challenge for 20 mins by flow cytometry relative to parental mouse L5178Y cells", "format": "cell-based", "details": "0.5 h, time 30 min", "how_it_was_run": "as §1", "values": [
      {"smiles": "C=C1CC[C@@H]2[C@](C)(COC(C)=O)[C@H](OC(C)=O)CC[C@@]2(C)[C@@H]1C[C@H](NNC(=S)NCc1ccccc1)C1=CCOC1=O", "Ratio": 1.71},
      {"smiles": "C=C1CC[C@@H]2[C@](C)(CO)[C@H](O)CC[C@@]2(C)[C@@H]1C/C=C1/C(=O)OC[C@H]1O", "note": "[ANDROGRAPHOLIDE]", "Ratio": 0.96},
      {"smiles": "C=C1CC[C@@H]2[C@](C)(COC(C)=O)[C@H](OC(C)=O)CC[C@@]2(C)[C@@H]1C[C@H](NNC(=S)Nc1ccc(C)cc1)C1=CCOC1=O", "Ratio": 18.86},
      {"smiles": "C=C1CC[C@@H]2[C@](C)(COC(C)=O)[C@H](OC(C)=O)CC[C@@]2(C)[C@@H]1C[C@H](NNC(=S)NC1CCCCC1)C1=CCOC1=O", "Ratio": 18.13},
      {"smiles": "C=C1CC[C@@H]2[C@](C)(COC(C)=O)[C@H](OC(C)=O)CC[C@@]2(C)[C@@H]1C[C@H](NNC(=O)c1ccco1)C1=CCOC1=O", "Ratio": 4.28}
    ]},
    {"target": "T1, ATP-dependent translocase ABCB1", "assay": "Modulation of human P-gp transfected in mouse L5178Y cells assessed as change in Rhodamine-123 efflux by measuring fluorescence activity ratio at 20 uM pretreated for 10 mins followed by Rhodamine-123 challenge for 20 mins by flow cytometry relative to parental mouse L5178Y cells", "format": "cell-based", "details": "0.5 h, time 30 min", "values": [
      {"smiles": "C=C1CC[C@@H]2[C@](C)(COC(C)=O)[C@H](OC(C)=O)CC[C@@]2(C)[C@@H]1C[C@H](NNC(=S)NCc1ccccc1)C1=CCOC1=O", "Ratio": 57.14},
      {"smiles": "C=C1CC[C@@H]2[C@](C)(CO)[C@H](O)CC[C@@]2(C)[C@@H]1C/C=C1/C(=O)OC[C@H]1O", "note": "[ANDROGRAPHOLIDE]", "Ratio": 0.82},
      {"smiles": "C=C1CC[C@@H]2[C@](C)(COC(C)=O)[C@H](OC(C)=O)CC[C@@]2(C)[C@@H]1C[C@H](NNC(=S)Nc1ccc(C)cc1)C1=CCOC1=O", "Ratio": 60.26},
      {"smiles": "C=C1CC[C@@H]2[C@](C)(COC(C)=O)[C@H](OC(C)=O)CC[C@@]2(C)[C@@H]1C[C@H](NNC(=S)NC1CCCCC1)C1=CCOC1=O", "Ratio": 64.94}
    ]},
    {"tested_on": "L5178Y", "assay": "Antiproliferative activity against mouse L5178Y cells assessed as reduction in cell viability incubated for 72 hrs by MTT assay", "format": "functional, cell-based", "details": "not given", "how_it_was_run": "as §2", "units": {"IC50": "µM"}, "values": [
      {"smiles": "C=C1CC[C@@H]2[C@](C)(COC(C)=O)[C@H](OC(C)=O)CC[C@@]2(C)[C@@H]1C[C@H](NNC(=S)NCc1ccccc1)C1=CCOC1=O", "IC50": 66.9},
      {"smiles": "C=C1CC[C@@H]2[C@](C)(CO)[C@H](O)CC[C@@]2(C)[C@@H]1C/C=C1/C(=O)OC[C@H]1O", "note": "[ANDROGRAPHOLIDE]", "IC50": 14.5},
      {"smiles": "C=C1CC[C@@H]2[C@](C)(COC(C)=O)[C@H](OC(C)=O)CC[C@@]2(C)[C@@H]1C[C@H](NNC(=S)Nc1ccc(C)cc1)C1=CCOC1=O", "IC50": 36.1},
      {"smiles": "COc1cccc2c1C(=O)c1c(O)c3c(c(O)c1C2=O)C[C@@](O)(C(=O)CO)C[C@@H]3O[C@H]1C[C@H](N)[C@H](O)[C@H](C)O1", "note": "[DOXORUBICIN]", "IC50": 0.07},
      {"smiles": "C=C1CC[C@@H]2[C@](C)(COC(C)=O)[C@H](OC(C)=O)CC[C@@]2(C)[C@@H]1C[C@H](NNC(=S)NC1CCCCC1)C1=CCOC1=O", "IC50": 75.7},
      {"smiles": "C=C1CC[C@@H]2[C@](C)(COC(C)=O)[C@H](OC(C)=O)CC[C@@]2(C)[C@@H]1C[C@H](NNC(=O)c1ccco1)C1=CCOC1=O", "IC50": 11.1}
    ]}
  ]
}
